Results: ChEMBL document CHEMBL1126988, “Quinolone antibacterials containing the new 7-[3-(1-aminoethyl)-1- pyrrolidinyl] side chain: the effects of the 1-aminoethyl moiety and its stereochemical configurations on potency and in vivo efficacy” (J Med Chem, 1993)
Converted amounts (≈) assume the structure as drawn.

Key:
Staphylococcus aureus [1] = experiment: Minimum inhibitory concentration was evaluated in vitro against Staphylococcus aureus H 228; assay type: functional; settings: Staphylococcus aureus; read-out: MIC
Procedure, shortened: (§1)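 Standard microtitration broth assay against a panel of 10 Gram-positive and Gram-negative organisms. MIC read in µg/mL and averaged over multiple experiments.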

Streptococcus pyogenes [2] = experiment: Compounds were evaluated in vivo for antibacterial activity for mouse protection against Streptococcus pyogenes C 203 after subcutaneous administration; assay type: functional; settings: C 203, sc, read-out: PD50
Streptococcus pyogenes [3] = experiment: Minimum inhibitory concentration was evaluated in vitro against Streptococcus pyogenes C 203; assay type: functional; procedure, shortened: as §1
Klebsiella pneumoniae = experiment: Minimum inhibitory concentration was evaluated in vitro against Klebsiella pneumoniae MGH2; assay type: functional; settings: Klebsiella pneumoniae; read-out: MIC; procedure, shortened: as §1
Pseudomonas aeruginosa = experiment: Minimum inhibitory concentration was evaluated in vitro against Pseudomonas aeruginosa UI-18; assay type: functional; settings: Pseudomonas aeruginosa; read-out: MIC; procedure, shortened: as §1
Staphylococcus aureus [4] = experiment: Minimum inhibitory concentration was evaluated in vitro against Staphylococcus aureus UC 76; assay type: functional; procedure, shortened: as §1
Providencia rettgeri = experiment: Minimum inhibitory concentration was evaluated in vitro against Providencia rettgeri M1771; assay type: functional; settings: Providencia rettgeri; read-out: MIC; procedure, shortened: as §1
Streptococcus pneumoniae [5] = experiment: Antibacterial activity expressed as Minimum inhibitory concentration was evaluated in vitro against Streptococcus pneumoniae SV-1; assay type: functional
Procedure, shortened: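 Standard microtitration broth MIC (μg/mL), averaged from multiple experiments; one of a 10-organism Gram-positive/Gram-negative panel.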

Streptococcus pyogenes [6] = experiment: Compounds were evaluated in vivo for antibacterial activity for mouse protection against Streptococcus pyogenes C 203 after oral administration; assay type: functional; settings: for ED50: C 203, po, read-out: PD50
Enterococcus faecalis [7] = experiment: Minimum inhibitory concentration was evaluated in vitro against Enterococcus faecalis MGH-2; assay type: functional; settings: Enterococcus faecalis; read-out: MIC; procedure, shortened: as §1
Enterobacter cloacae = experiment: Minimum inhibitory concentration in vitro against Enterobacter cloacae MA 2646; assay type: functional; settings: Enterobacter cloacae; read-out: MIC
Escherichia coli [8] = experiment: Antibacterial activity in vitro against Escherichia coli Vogel; assay type: functional; settings: Escherichia coli; read-out: MIC; procedure, shortened: as §1
Streptococcus pyogenes [9] = experiment: Antibacterial activity measured as mouse protection against Streptococcus pyogenes C 203 after subcutaneous administration; assay type: functional; settings: for ED50: Streptococcus pyogenes, C 203, sc, read-out: PD50
DNA gyrase = DNA gyrase (Escherichia coli, UniProt P0AES4+P0AES6); experiment: Inhibition against DNA gyrase; assay type: protein-complex assay
Escherichia coli [10] = experiment: Antibacterial activity against Escherichia coli Vogel after oral administration in mouse; assay type: functional; settings: for ED50: Escherichia coli, po, read-out: PD50
Escherichia coli [11] = experiment: Antibacterial activity against Escherichia coli Vogel after subcutaneous administration in mouse; assay type: functional; settings: Escherichia coli, sc; read-out: PD50
[12] = Clonogenic cytotoxicity against hamster V-79 cells; assay type: functional, Cricetulus griseus, V79
Procedure, shortened: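 Chinese hamster V-79 cells grown overnight, then drug-treated for 3 h at 37 °C. Medium is replaced with fresh medium and cells are incubated 5 days to allow colony formation. IC50 (µg/mL) is the concentration inhibiting colony formation by 50% relative to control.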

Streptococcus pneumoniae [13] = experiment: Minimum inhibitory concentration was evaluated in vitro against Streptococcus pneumoniae SV-1; assay type: functional; procedure, shortened: as §1
Mus musculus [14] = organism: Mus musculus; experiment: Compounds were evaluated for phototoxicity no-effect dose in mouse; assay type: functional
Procedure, shortened: (§2)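 Depilated female CD-1 mice, five per dose plus controls. Animals are dosed orally and then exposed daily to UV-A (320–400 nm) for 3 h, for up to 4 days or until a definite positive response. Redness or erythema relative to controls, read 24 h after irradiation, counts as positive. Reported as the highest dose with no effect (mg/kg).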

Streptococcus pyogenes [15] = experiment: Antibacterial activity expressed as Minimum inhibitory concentration was evaluated in vitro against Streptococcus pyogenes C 203; assay type: functional; procedure, shortened: as §1
Mus musculus [16] = organism: Mus musculus; experiment: Compounds was evaluated for phototoxicity no-effect dose in mouse; assay type: functional; procedure, shortened: as §2
[17] = molecular target: DNA gyrase (Escherichia coli) (UniProt P0AES6+P0AES4); experiment: Initial inhibition as minimal concentration to induce cleavage of DNA gyrase complex; assay type: protein-complex assay
Procedure, shortened: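 DNA gyrase isolated and purified from E. coli H560. Uses the initial cleavage method with relaxed Col E1 plasmid DNA as substrate. Read-out is the lowest drug concentration (µg/mL) giving detectable cleavage, seen by agarose gel electrophoresis with ethidium bromide staining. Averaged over multiple experiments, accurate to ±50%.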

Mus musculus [18] = organism: Mus musculus; experiment: Compound was evaluated for phototoxicity no-effect dose in mouse; assay type: functional; procedure, shortened: as §2
Enterococcus faecalis [19] = experiment: Antibacterial activity expressed as Minimum inhibitory concentration was evaluated in vitro against Enterococcus faecalis MGH-2; assay type: functional; procedure, shortened: as §1
[20] = Streptococcus pyogenes, read-out: MIC
[21] = Staphylococcus aureus, read-out: MIC
[22] = Streptococcus pneumoniae, read-out: MIC

Compound | MIC (Staphylococcus aureus [1]) [µg/mL] | MIC (Streptococcus pyogenes [3]; [20]) [µg/mL] | MIC (Klebsiella pneumoniae) [µg/mL] | MIC (Pseudomonas aeruginosa) [µg/mL] | MIC (Staphylococcus aureus [4]; [21]) [µg/mL] | MIC (Providencia rettgeri) [µg/mL] | MIC (Enterococcus faecalis [7]) [µg/mL] | MIC (Enterobacter cloacae) [µg/mL] | MIC (Escherichia coli [8]) [µg/mL] | ED50 (Streptococcus pyogenes [9]) [mg/kg] | IC50 (DNA gyrase) [nM] | ED50 (Streptococcus pyogenes [6]; Streptococcus pyogenes) [mg/kg] | ED50 (Escherichia coli [10]) [mg/kg] | ED50 (Escherichia coli [11]) [mg/kg] | Cytotoxicity [12] [µg/mL] | MIC (Streptococcus pneumoniae [13]; [22]) [µg/mL] | further results
CCN[C@@H](C)[C@H]1CCN(c2nc3c(cc2F)c(=O)c(C(=O)O)cn3C2CC2)C1 | 0.8 (≈ 2.06 µM) | 0.4 (≈ 1.03 µM) | 0.8 (≈ 2.06 µM) | 6.3 (≈ 16.2 µM) | 0.4 (≈ 1.03 µM) | 3.1 (≈ 7.98 µM) | 0.8 (≈ 2.06 µM) | 0.8 (≈ 2.06 µM) | 0.4 (≈ 1.03 µM) |  |  |  |  |  |  |  | ED50 (Streptococcus pyogenes [2]): 12 mg/kg; MIC (Streptococcus pneumoniae [5]): 0.2 µg/mL (≈ 0.515 µM); ED50 (Streptococcus pyogenes [6]): 12 mg/kg
CC1(CN)CCN(c2cc3c(cc2F)c(=O)c(C(=O)O)cn3C2CC2)C1 (stereo not given) | 0.1 (≈ 0.278 µM) |  |  |  | 0.013 (≈ 0.0362 µM) | 0.8 (≈ 2.23 µM) |  |  |  | 3 | 2780 | 31 | 43 | 3 |  |  | 
C[C@@H](N)[C@H]1CCN(c2nc3c(cc2F)c(=O)c(C(=O)O)cn3-c2ccc(F)cc2F)C1 (racemic) | 0.05 (≈ 0.116 µM) |  | 0.2 (≈ 0.463 µM) | 0.8 (≈ 1.85 µM) | 0.006 (≈ 0.0139 µM) | 0.4 (≈ 0.925 µM) | 0.025 (≈ 0.0578 µM) | 0.2 (≈ 0.463 µM) | 0.1 (≈ 0.231 µM) | 1 | 1160 | 1 |  | 1 | 280 | 0.006 (≈ 0.0139 µM) | PD50 (Escherichia coli [10]): 3 mg/kg; Dose (Mus musculus [14]): >100 mg/kg; MIC (Streptococcus pyogenes [15]): 0.006 µg/mL (≈ 0.0139 µM)
CN[C@@H](C)[C@@H]1CCN(c2nc3c(cc2F)c(=O)c(C(=O)O)cn3C2CC2)C1 (mixture of isomers) | 0.1 |  | 0.2 | 1.6 |  | 0.4 | 0.1 | 0.1 | 0.1 |  |  |  |  |  | 130 |  | Dose (Mus musculus [16]): 18 mg/kg; MIC (Streptococcus pyogenes [3]): 0.025 µg/mL; MIC (Streptococcus pneumoniae [13]): 0.013 µg/mL; PD50 (Streptococcus pyogenes [9]): 2 mg/kg; MIC (Staphylococcus aureus [4]): 0.013 µg/mL; PD50 (Streptococcus pyogenes [6]): 2 mg/kg
CN[C@H](C)[C@H]1CCN(c2c(F)cc3c(=O)c(C(=O)O)cn(C4CC4)c3c2OC)C1 (racemic) | 0.013 (≈ 0.0322 µM) |  | 0.1 (≈ 0.248 µM) | 0.8 (≈ 1.98 µM) | 0.003 (≈ 0.00744 µM) | 0.2 (≈ 0.496 µM) | 0.025 (≈ 0.062 µM) | 0.05 (≈ 0.124 µM) | 0.05 (≈ 0.124 µM) | 0.1 |  |  | 5 | 1 | 33 | 0.003 (≈ 0.00744 µM) | Initial inhibition [17]: < 0.5 µg/mL; Dose (Mus musculus [14]): >100 mg/kg; MIC (Streptococcus pyogenes [15]): 0.003 µg/mL (≈ 0.00744 µM)
NC1CCN(c2nc3c(cc2F)c(=O)c(C(=O)O)cn3C2CC2)C1 (stereo not given) | 0.2 (≈ 0.602 µM) | 0.2 (≈ 0.602 µM) | 0.025 (≈ 0.0752 µM) | 0.1 (≈ 0.301 µM) | 0.013 (≈ 0.0391 µM) | 0.05 (≈ 0.15 µM) | 0.2 (≈ 0.602 µM) | 0.025 (≈ 0.0752 µM) | 0.013 (≈ 0.0391 µM) | 14 | 2260 | 32 | 2 | 0.6 | 98 |  | MIC (Streptococcus pneumoniae [5]): 0.2 µg/mL (≈ 0.602 µM); Dose (Mus musculus [18]): >100 mg/kg
CCNCC1CCN(c2c(F)cc3c(=O)c(C(=O)O)cn(C4CC4)c3c2F)C1 (stereo not given) [PD-117558] | 0.025 (≈ 0.0639 µM) |  |  |  |  | 0.2 (≈ 0.511 µM) |  | 0.1 (≈ 0.255 µM) | 0.05 (≈ 0.128 µM) |  |  |  | 4 |  |  |  | ED50 (Streptococcus pyogenes [2]): 0.8 mg/kg; ED50 (Streptococcus pyogenes [6]): 1 mg/kg
CCn1cc(C(=O)O)c(=O)c2cc(F)c(N3CC[C@@H]([C@@H](C)N)C3)c(F)c21 | 0.1 (≈ 0.274 µM) | 0.05 (≈ 0.137 µM) | 0.2 (≈ 0.547 µM) | 1.6 (≈ 4.38 µM) | 0.025 (≈ 0.0684 µM) | 0.4 (≈ 1.09 µM) |  | 0.1 (≈ 0.274 µM) | 0.1 (≈ 0.274 µM) | 2 |  | 19 | 15 | 2 |  | 0.05 (≈ 0.137 µM) | MIC (Enterococcus faecalis [19]): 0.1 µg/mL (≈ 0.274 µM)
